# Cl transport mod: modulates chloride dependent transport by human KCC2 | B-score of Tl+ flux slope (higher = more flux/activation; lower = inhibition) at 10 µM | KCC2 cells, thallium flux FluoZin-2 fluorescence | Q9H2X9 | hit rate 2.2% among 190,000;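 active = thallium flux slope and its plate-corrected score both differing from the plate sample mean at a set confidence after two filtering rounds, in either direction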;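 also: slope of fluorescence scaled to starting intensity during 10 to 20 s after thallium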
# NCF1 inh: inhibitors of human p47phox binding. P14598. hit rate 0.53% among 220,000. inhibition, % at 24.7 µM. AID 1274. p47phox/p22phox peptide binding, fluorescence polarization, 2 h;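 active = inhibition above about 30%, limit read from the data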;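 also: 0% = p47phox with labelled peptide and 100% = labelled peptide alone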
# WT yeast gro inh: growth inhibition of WT yeast, mitochondrial fusion screen | inhibition, % at 10 µM | mitochondrial fusion phenotypic screen, WT strain | hit rate 2.1% among 190,000; in the data active = inhibition above about 58%; tested in S. cerevisiae
# ROMK primary: modulates human ROMK potassium channel activity; P48048; Tet-inducible ROMK, thallium flux fluorescence; actives lie on both sides; B-score at 10 µM; hit rate 2% among 130,000;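 active = signal ratio slope over the read window, or its plate-corrected B-score, at least 3 SD from the plate mean, either direction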;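 also: B-score of the F/F0 ratio slope over 7 to 12 s after thallium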
# 14-3-3 Bad PPI: disrupts binding of bovine 14-3-3 zeta to phospho-Bad peptide. P63103. TR-FRET 14-3-3zeta/Dy647-pBad peptide displacement, 1 h. inhibition, % at 21.7 µM. hit rate 0.71% among 220,000. AID 781;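 active = inhibition above about 70%, limit read from the data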;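 also: 0% = full 14-3-3 plus peptide FRET controls and 100% = background without 14-3-3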
# Target sequence (P63103 whole entry, looked up): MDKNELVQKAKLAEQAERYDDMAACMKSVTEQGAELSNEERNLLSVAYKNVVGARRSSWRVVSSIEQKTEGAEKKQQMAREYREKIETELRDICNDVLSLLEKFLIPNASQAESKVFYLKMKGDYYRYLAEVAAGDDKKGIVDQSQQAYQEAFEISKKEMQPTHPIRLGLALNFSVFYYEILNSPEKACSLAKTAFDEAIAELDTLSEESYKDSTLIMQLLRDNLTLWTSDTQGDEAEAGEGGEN
# RBBP9 inh: inhibitors of human serine hydrolase RBBP9 | recombinant RBBP9, FP-Rh probe fluorescence polarization | inhibition, % at 7.94 µM | hit rate 0.2% among 220,000;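 active = inhibition above the campaign mean of all tested compounds plus 3 SD, cut at about 14% in these data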;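 also: plate controls were DMSO wells with RBBP9 for no effect and wells lacking RBBP9 protein for full effect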
# Target sequence (O75884 whole entry, looked up): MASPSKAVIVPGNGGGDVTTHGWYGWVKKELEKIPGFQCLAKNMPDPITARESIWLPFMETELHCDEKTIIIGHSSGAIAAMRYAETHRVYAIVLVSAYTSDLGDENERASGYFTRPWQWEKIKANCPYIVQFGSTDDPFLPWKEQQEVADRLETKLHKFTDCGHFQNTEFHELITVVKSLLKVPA
#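 System: RBBP9 protein / Quantity: 2.5 µM RBBP9 dispensing solution, before mixing / Also added: Serine-hydrolase probe FP-Rh, 375 nM pre-mixing / Dosing: 7.94 µM single dose, 0.794% DMSO / Timing: enzyme-compound preincubation 30 min, then probe labeling 45 min, 25 °C / Signal: FP readout at 525/598 nm / Controls: DMSO-treated enzyme wells and wells lacking RBBP9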
# Numbers without * were called inactive; · = no result shown; [ ] = remark or other dose. Only some compounds are listed: those with a hit (about 5.8% of all), similar ones and a draw of the others.
SMILES,Cl transport mod,NCF1 inh,WT yeast gro inh,ROMK primary,14-3-3 Bad PPI,RBBP9 inh
COC(=O)C1(c2ccccc2)NC(c2ccc(O)cc2)C2C(=O)N(c3ccc4c(c3)OCO4)C(=O)C21 (centres undefined),0.0902,8.5,·,·,3.4,7.5
N/C(=N\OC(=O)N1c2ccccc2Sc2ccccc21)c1ccccc1,-1.15,-22.5,65.7*,0.271,19.1,-2.9
CCN(CC)S(=O)(=O)c1ccc(Cl)c(NC(=O)COc2ccc(OC)cc2)c1,-0.0324,0.2,-10.4,0.0173,-9.2,-4.8
COC(=O)C1CCN(C(=O)c2cc(OC)c(OC)c(OC)c2)CC1,0.486,-6.0,77.7*,-0.129,5.5,-6.2
COCCN=c1scc(-c2ccccc2)n1/N=C/c1c[nH]c2ccccc12,-2.48,-8.9,78.8*,·,-8.1,0.3
CCOC(=O)C1=NN(C(=O)c2ccccc2)C(O)(c2ccc(C)cc2)C1 (centres undefined),52*,-2.0,14.3,1.64,-16.9,-11.3
CC(NC(=S)Nc1cccc(C(F)(F)F)c1)C(C)(C)C (centres undefined),-0.0132,-24.3,70.2*,-1.21,52.1,-1.4
Cc1cc(NC(=O)CN2CCc3ccccc3C2)nc2c1c(=O)oc1ccccc12,-0.791,-27.5,7.0,·,-4.5,-3.8
COc1ccc(OC)c(-c2cc(C(=O)Nc3ccc(F)cc3F)no2)c1,-0.0299,24.1,9.3,0.512,87.7*,0.4
O=C(/C(=C/O)N=Nc1cccc(C(F)(F)F)c1)c1ccccc1,-0.422,-10.1,94.6*,1.13,-8.7,-10.1
CCC(Sc1nnnn1-c1ccccc1)C(=O)NC(C)c1ccccc1 (centres undefined),·,-8.0,13.1,·,0.3,4.4
COc1ccccc1CNc1nc2nc(C)c(C)c(=O)n2[nH]1,0.0541,-5.9,78.7*,-0.0785,2.3,-8.3
Cc1nn(Cc2ccc(Cl)cc2Cl)c(C)c1NC(=O)c1sc2ccccc2c1Cl,-0.0254,-1.5,-11.7,·,-5.1,-2.1
O=C1N=c2ccccc2=C1c1sc(=S)n(NC(=O)c2ccccc2)c1O,0.482,-15.5,·,-0.101,-4.9,-1.0
COc1cccc(Oc2nc(-c3ccncc3)nc3ccccc23)c1,-0.526,-14.3,·,·,0.7,-3.3
CC(C(=O)NCCCc1ccccc1)c1ccc([N+](=O)[O-])cc1 (centres undefined),-1.69,-7.5,6.7,-0.0557,1.4,-10.5
COC(=O)Cc1c(C)nc2nc(NCc3ccccc3OC)[nH]n2c1=O,0.445,-11.2,2.1,·,-22.6,-9.0
COC(=O)c1cc2c(-c3ccccc3)cc3ccccn3c-2c1C(=O)OC,-0.0161,53.1*,24.8,-0.149,-35.4,-3.8
Oc1oc(-c2ccccc2)nc1C=Nc1ccccc1,-0.566,43.7*,-15.9,·,11.9,-8.6
CSc1nc(Cl)c(Cc2ccc(OC(C)C)cc2)c(N(C)C)n1,0.183,-10.1,63.5*,·,12.1,-5.0
O=C(OCC(=O)c1ccc(Cl)cc1Cl)c1ccc2c(c1)C(=O)N(c1cccc3ncccc13)C2=O,-0.498,-0.3,10.9,·,-0.4,0.0
CC(NC(=O)c1ccc(Br)cc1)c1ccc2c(c1)CCCC2 (centres undefined),0.0735,-20.1,63.4*,-0.436,5.8,2.5
O=c1c2ccccc2sn1-c1cc(S(=O)(=O)N2CCOCC2)ccc1N1CCCC1,·,57.6*,-1.4,-1.92,-8.3,10.3
O=C(NCc1cccc(Cl)c1)c1ccc2nc[nH]c2c1,0.0203,-9.5,-11.3,0.0176,3.4,-0.1
O=C(Nc1ccccc1)c1cc([N+](=O)[O-])ccc1Cl,0.645,41.8*,·,·,0.6,·
SMILES,Cl transport mod,NCF1 inh,WT yeast gro inh,ROMK primary,14-3-3 Bad PPI,RBBP9 inh
CC(=O)NCC12CC3CC(C1)CC(C(=O)O)(C3)C2,0.265,-14.4,-19.1,·,6.6,-4.0
CCCCNC(=O)Oc1cc(CCl)on1,1.27,-6.2,-0.7,0.199,-3.3,5.0
O=C(CSc1nnc(CNc2ccc(F)cc2)o1)N1CCN(C(=O)c2ccco2)CC1,-0.635,-5.7,-4.0,·,2.5,-7.0
[O-][n+]1c2c(nc3c1-c1ccccc1C3O)CCCC2 (centres undefined),·,-2.2,-3.9,0.065,-11.7,-10.8
CCOC(=O)Cn1c(C)nc2ccccc21,-0.443,-9.3,10.1,-0.863,8.3,4.7
FC(F)Sc1ccc(NC(=S)NCc2ccccc2)cc1,-1.81,0.2,59.8*,-0.96,-4.4,0.6
O=c1[nH]c(/C=C/c2ccccc2[N+](=O)[O-])nc2ccccc12,0.106,2.5,1.3,·,70.5*[fluorescence artefact?],-7.0
Cc1nn(-c2ccccc2)c2nc(C(F)(F)F)[nH]c(=O)c12,-0.468,-1.8,-19.7,·,22.5,0.2
Cc1c(NS(=O)(=O)c2ccc3c(c2)OCCO3)cccc1-c1nc2cccnc2s1,-1.29,-61.2,26.4,·,-0.7,-16.6

# Screens deposited in PubChem by several laboratories.
